For five molecules, T/C and GI50 results are on record in ChEMBL document CHEMBL1158800, “Antineoplastic agents. 545. Isolation and structure of turbostatins 1-4 from the Asian marine mollusk Turbo stenogyrus” (2005).

≈ marks a conversion by molar mass, not a printed value.

Common to all, as to format: functional
Test [1] has as its system P388. The experiment in a line: In vivo antitumor activity against mouse P388 cells at 4 to 800 mg/ kg. The following applies: dose mg/ kg 4-800.
The test system of another test is NCI-H460. The experiment in a line: Growth inhibition of human NCI-H460 cells after 48 hrs by particle counting method. Conditions: NCI-H460, 48 h.
In a further test the test system is MCF7. Put plainly: Growth inhibition of human MCF7 cells after 48 hrs by particle counting method. The following applies: MCF7, 48 h.
Test [2] is described as follows: Growth inhibition of human MXPC3 cells after 48 hrs by particle counting method. Conditions: MXPC3, 48 h.
For test [3], the system named is P388. The experiment in a line: Growth inhibition of mouse P388 cells after 48 hrs by particle counting method. The following applies: P388, 48 h. The method in brief: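 Murine P388 lymphocytic leukemia cells in 10% horse serum/Fisher medium, preincubated 24 hrs. Serial dilutions of the compounds were added and cells grown 48 hrs. Cell numbers were counted with a Z1 Coulter particle counter, and the ED50 for growth inhibition was calculated.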

The test system of a further test is SF-268. The experiment in a line: Growth inhibition of human SF268 cells after 48 hrs by particle counting method. The following applies: SF-268, 48 h.
For another test, the system named is KM-20L2. The experiment in a line: Growth inhibition of human KM20L2 cells after 48 hrs by particle counting method. Conditions: KM-20L2, 48 h.
For a further test, the system named is DU-145. Put plainly: Growth inhibition of human DU145 cells after 48 hrs by particle counting method. The following applies: DU-145, 48 h.

`NCCS(=O)(=O)O` [TAURINE] displayed a T/C in the test on P388 [1] of 123.
As a reminder, the GI50 is the concentration giving 50% growth inhibition. Low values mean greater sensitivity of the cells, high ones lower sensitivity of the cells. Take `CCCCCCCCCCC/C=C/[C@@H](O)[C@H](CO[C@@H]1O[C@H](CO)[C@@H](O)[C@H](O)[C@H]1O)NC(=O)CCCCCCCCCCCCCCC` [TURBOSTATIN 1]: the GI50 in the test on NCI-H460 worked out at 0.34 µg/mL (≈ 0.506 µM); with MCF7, 0.44 µg/mL (≈ 0.655 µM); in test [2], 0.71 µg/mL (≈ 1.06 µM); with P388 [3] it was 0.27 µg/mL (≈ 0.402 µM); in the test with SF-268 it was 0.98 µg/mL (≈ 1.46 µM); in the test with KM-20L2, 0.35 µg/mL (≈ 0.521 µM). The same molecule had a GI50 with DU-145 of 1.6 µg/mL (≈ 2.38 µM).
`CCCCCCCCCCC/C=C/[C@@H](O)[C@H](CO[C@@H]1O[C@H](CO)[C@@H](O)[C@H](O)[C@H]1O)NC(=O)CCCCCCCCCCCCCCCCC` [TURBOSTATIN 2]: the concentration for 50% growth inhibition (GI50) in the test on NCI-H460 is 0.53 µg/mL (≈ 0.757 µM); in the test with MCF7, 0.39 µg/mL (≈ 0.557 µM); in test [2], 1 µg/mL (≈ 1.43 µM); with P388 [3], 0.15 µg/mL (≈ 0.214 µM); in the test with SF-268, 1.9 µg/mL (≈ 2.71 µM); in the test with KM-20L2, 0.35 µg/mL (≈ 0.5 µM). Also, halving of growth in the test with DU-145 (GI50) required 1.7 µg/mL (≈ 2.43 µM).
As for `CCCCCCCCCCC/C=C/[C@@H](O)[C@H](CO[C@@H]1O[C@H](CO)[C@H](O)[C@H](O)[C@H]1O)NC(=O)CCCCCCCCCCCCCCC` [TURBOSTATIN 3], the GI50 worked out at 0.55 µg/mL (≈ 0.818 µM) with NCI-H460; 0.48 µg/mL (≈ 0.714 µM) in the test on MCF7; 1.6 µg/mL (≈ 2.38 µM) in test [2]; 0.25 µg/mL (≈ 0.372 µM) in the test on P388 [3]; 1.9 µg/mL (≈ 2.83 µM) with SF-268; 0.48 µg/mL (≈ 0.714 µM) in the test on KM-20L2. The GI50 in the test on DU-145 amounted to 2.6 µg/mL (≈ 3.87 µM).
As for `CCCCCCCCCCC/C=C/[C@@H](O)[C@H](CO[C@@H]1O[C@H](CO)[C@H](O)[C@H](O)[C@H]1O)NC(=O)CCCCCCCCCCCCCCCCC` [TURBOSTATIN 4], the GI50 was 0.49 µg/mL (≈ 0.7 µM) in the test on NCI-H460; 0.44 µg/mL (≈ 0.629 µM) with MCF7; 0.93 µg/mL (≈ 1.33 µM) in test [2]; 0.29 µg/mL (≈ 0.414 µM) in the test with P388 [3]; 1.5 µg/mL (≈ 2.14 µM) in the test with SF-268; 0.41 µg/mL (≈ 0.586 µM) in the test on KM-20L2. The molecule also had a GI50 in the test on DU-145 of 2.6 µg/mL (≈ 3.71 µM).
